Consider four molecules from ChEMBL document CHEMBL3526053, “Species-dependent uptake of glycylsarcosine but not oseltamivir in Pichia pastoris expressing the rat, mouse, and human intestinal peptide transporter PEPT1” (Drug Metab Dispos, 2012).

A word on the Km: it is the substrate concentration at which the rate is half of its maximum.

Series [1] relates to PEPT1. Description: Ratio of Km for human recombinant PEPT1 expressed in Pichia pastoris GS115 to Km for mouse recombinant PEPT1 expressed in Pichia pastoris GS115. In kind it is ADME. To be noted: not told.
Series [2] concerns PEPT1. Description: Drug uptake in Xenopus laevis oocytes expressing salmon PEPT1 measured at pH 6.5 and -60 mV by two-electrode voltage-clamp electrophysiology. In kind it is ADME, cell-based. To be noted: salmonidae, Xenopus laevis oocytes expressing salmon PEPT1, pH 6.5.
Series [3] has as its system PEPT1. The series is described as follows: Drug uptake in human HeLa cells expressing monkey PEPT1 measured at pH 6. In kind it is ADME, cell-based, Macaca mulatta. The following applies: rhesus monkey, HeLa cells expressing monkey PEPT1, pH 6.
In series [4] the test system is PEPT1. The series is described as follows: Drug uptake in CHO cells expressing chicken PEPT1 measured at pH 6. Type of series: ADME, cell-based, Gallus gallus. To be noted: CHO cells expressing chicken PEPT1, pH 6.
For series [5], the system named is PEPT1. Description: Drug uptake in CHO cells expressing pig PEPT1 measured at pH 6. To be noted: CHO cells expressing pig PEPT1, pH 6. In kind it is ADME, cell-based, Sus scrofa.
A short description of series [6]: Ratio of Km for human recombinant PEPT1 expressed in Pichia pastoris GS115 to Km for rat recombinant PEPT1 expressed in Pichia pastoris GS115. Type of series: ADME.
The subject of series [7] is PEPT1. Description: Drug uptake in Xenopus laevis oocytes expressing sheep PEPT1 measured at pH 5.5 and -60 mV by two-electrode voltage-clamp electrophysiology. Type of series: ADME, cell-based, Ovis aries. The following applies: Xenopus laevis oocytes expressing sheep PEPT1, pH 5.5.
Series [8] deals with T1, Solute carrier family 15 member 1 (Oryctolagus cuniculus, UniProt P36836).
T1 sequence (P36836 whole entry): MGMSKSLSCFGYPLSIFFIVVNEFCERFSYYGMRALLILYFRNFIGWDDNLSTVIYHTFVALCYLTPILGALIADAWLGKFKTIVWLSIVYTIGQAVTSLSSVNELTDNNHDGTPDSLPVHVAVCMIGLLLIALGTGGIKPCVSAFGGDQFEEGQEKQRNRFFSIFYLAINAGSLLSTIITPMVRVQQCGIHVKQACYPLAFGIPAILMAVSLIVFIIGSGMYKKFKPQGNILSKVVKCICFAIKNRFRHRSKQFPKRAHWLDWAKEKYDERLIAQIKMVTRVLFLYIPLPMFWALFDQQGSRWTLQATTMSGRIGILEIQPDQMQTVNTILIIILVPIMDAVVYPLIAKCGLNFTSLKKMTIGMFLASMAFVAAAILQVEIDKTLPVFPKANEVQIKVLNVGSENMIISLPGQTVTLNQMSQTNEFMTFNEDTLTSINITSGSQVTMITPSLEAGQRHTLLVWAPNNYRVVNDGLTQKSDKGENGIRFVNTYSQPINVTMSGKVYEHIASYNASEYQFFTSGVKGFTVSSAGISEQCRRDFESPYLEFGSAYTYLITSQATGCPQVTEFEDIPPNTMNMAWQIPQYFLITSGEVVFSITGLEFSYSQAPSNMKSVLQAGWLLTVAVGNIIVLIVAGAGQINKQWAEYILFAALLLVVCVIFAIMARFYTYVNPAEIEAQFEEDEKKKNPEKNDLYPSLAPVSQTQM
Description: Drug uptake in Xenopus laevis oocytes expressing rabbit PEPT1 measured at pH 5.5 and -60 mV by two-electrode voltage-clamp electrophysiology. Type of series: ADME, cell-based. A general note: Two-electrode voltage clamp is typically applied to oocytes expressing channels or transporters.

The subject of series [9] is PEPT1. The series is described as follows: Drug uptake in Xenopus laevis oocytes expressing chicken PEPT1 measured at pH 6 and -60 mV by two-electrode voltage-clamp electrophysiology. Type of series: ADME, cell-based, Gallus gallus. To be noted: Xenopus laevis oocytes expressing chicken PEPT1, pH 6.
Substrate in series [10]: CN(CC(=O)O)C(=O)CN
Description: Activity at mouse recombinant PEPT1 expressed in Pichia pastoris GS115 after 30s by dual-channel liquid scintillation counting analysis. In kind it is ADME. An outline of the steps:
(§1)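 [3H]GlySar concentration series 0.005-10 mM, 30-s uptake at 24°C in 100 mM potassium phosphate pH 6.5. Cells come from His+Mut+ GS115 transformants induced 20-24 h in methanol medium. Uptake is normalised to OD600. Data are fitted to Michaelis-Menten plus a first-order nonsaturable term (Kd), weighting unity. Parameters are mean ± SE (n=9).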

Substrate in series [11]: CN(CC(=O)O)C(=O)CN
The series is described as follows: Drug uptake in Xenopus laevis oocytes expressing mouse PEPT1 measured at pH 5.5 and -60 mV by two-electrode voltage-clamp electrophysiology. Type of series: ADME, cell-based.

Substrate in series [12]: CN(CC(=O)O)C(=O)CN
The series is described as follows: Activity at human recombinant PEPT1 expressed in Pichia pastoris GS115 after 30s by dual-channel liquid scintillation counting analysis. Type of series: ADME. An outline of the steps: as §1

Substrate in series [13]: CN(CC(=O)O)C(=O)CN
Description: Drug uptake in human HeLa cells expressing human PEPT1 measured at pH 6. Type of series: ADME, cell-based.

Substrate in series [14]: CN(CC(=O)O)C(=O)CN
Description: Activity at rat recombinant PEPT1 expressed in Pichia pastoris GS115 after 30s by dual-channel liquid scintillation counting analysis. Type of series: ADME. The gist of the method:
as §1

Substrate in series [15]: CN(CC(=O)O)C(=O)CN
The series is described as follows: Drug uptake in Xenopus laevis oocytes expressing rat PEPT1 measured at pH 6. In kind it is ADME, cell-based.

Non-standard residues stand in square brackets, D forms with d. Residues, ends and D or L forms follow the SMILES beside them. Sar = CNCC(=O)O

On to `CN(CC(=O)O)C(=O)CN` [GLYCYLSARCOSINE] (H-Gly-[Sar]-OH), for which, in the series on PEPT1 [1], the selectivity ratio was 2.9. The Km in the series on PEPT1 [2] was found to be 500 µM; in the series on PEPT1 [3], 350 µM; in the series on PEPT1 [4], 2600 µM; with PEPT1 [5], 940 µM; in the series with PEPT1 [7], 610 µM; in [8] it was 1900 µM. The Km with PEPT1 [9] amounted to 470 µM. In addition, the Ratio in [6] is on record as 5.4.

B1: Solute carrier family 15 member 1 (Mus musculus) (protein)
chain: MGMSKSRGCFGYPLSIFFIVVNEFCERFSYYGMRALLVLYFRNFLGWDDNLSTAIYHTFVALCYLTPILGALIADSWLGKFKTIVSLSIVYTIGQAVISVSSINDLTDHDHNGSPDSLPVHVALSMVGLALIALGTGGIKPCVSAFGGDQFEEGQEKQRNRFFSIFYLAINGGSLLSTIITPILRVQQCGIHSQQACYPLAFGVPAALMAVALIVFVLGSGMYKKFQPQGNIMGKVAKCIGFAIKNRFRHRSKAYPKREHWLDWAKEKYDERLISQIKMVTKVMFLYIPLPMFWALFDQQGSRWTLQATTMNGKIGAIEIQPDQMQTVNAILIVIMVPIVDAVVYPLIAKCGFNFTSLKKMTVGMFLASMAFVVAAIVQVEIDKTLPVFPGGNQVQIKVLNIGNNNMTVHFPGNSVTLAQMSQTDTFMTFDIDKLTSINISSSGSPGVTTVAHDFEQGHRHTLLVWNPSQYRVVKDGLNQKPEKGENGIRFVNTLNEMVTIKMSGKVYENVTSHNASGYQFFPSGEKQYTINTTAVAPTCLTDFKSSNLDFGSAYTYVIRRASDGCLEVKEFEDIPPNTVNMALQIPQYFLLTCGEVVFSVTGLEFSYSQAPSNMKSVLQAGWLLTVAVGNIIVLIVAGAGHFPKQWAEYILFASLLLVVCVIFAIMARFYTYINPAEIEAQFDEDEKKKGIGKENPYSSLEPVSQTNM
Consider B1, for which the figures for the Km in [10] and in [11] were 300 µM and 750 µM, respectively.

B2: Solute carrier family 15 member 1 (Homo sapiens) (protein)
chain: MGMSKSHSFFGYPLSIFFIVVNEFCERFSYYGMRAILILYFTNFISWDDNLSTAIYHTFVALCYLTPILGALIADSWLGKFKTIVSLSIVYTIGQAVTSVSSINDLTDHNHDGTPDSLPVHVVLSLIGLALIALGTGGIKPCVSAFGGDQFEEGQEKQRNRFFSIFYLAINAGSLLSTIITPMLRVQQCGIHSKQACYPLAFGVPAALMAVALIVFVLGSGMYKKFKPQGNIMGKVAKCIGFAIKNRFRHRSKAFPKREHWLDWAKEKYDERLISQIKMVTRVMFLYIPLPMFWALFDQQGSRWTLQATTMSGKIGALEIQPDQMQTVNAILIVIMVPIFDAVLYPLIAKCGFNFTSLKKMAVGMVLASMAFVVAAIVQVEIDKTLPVFPKGNEVQIKVLNIGNNTMNISLPGEMVTLGPMSQTNAFMTFDVNKLTRINISSPGSPVTAVTDDFKQGQRHTLLVWAPNHYQVVKDGLNQKPEKGENGIRFVNTFNELITITMSGKVYANISSYNASTYQFFPSGIKGFTISSTEIPPQCQPNFNTFYLEFGSAYTYIVQRKNDSCPEVKVFEDISANTVNMALQIPQYFLLTCGEVVFSVTGLEFSYSQAPSNMKSVLQAGWLLTVAVGNIIVLIVAGAGQFSKQWAEYILFAALLLVVCVIFAIMARFYTYINPAEIEAQFDEDEKKNRLEKSNPYFMSGANSQKQM
Take B2: the Km amounted to 860 µM in [12] and 290 µM in series [13].

B3: Solute carrier family 15 member 1 (Rattus norvegicus) (protein)
chain: MGMSKSRGCFGYPLSIFFIVVNEFCERFSYYGMRALLVLYFRNFLGWDDDLSTAIYHTFVALCYLTPILGALIADSWLGKFKTIVSLSIVYTIGQAVISVSSINDLTDHDHDGSPNNLPLHVALSMIGLALIALGTGGIKPCVSAFGGDQFEEGQEKQRNRFFSIFYLAINAGSLLSTIITPILRVQQCGIHSQQACYPLAFGVPAALMAVALIVFVLGSGMYKKFQPQGNIMGKVAKCIRFAIKNRFRHRSKAFPKRNHWLDWAKEKYDERLISQIKIMTKVMFLYIPLPMFWALFDQQGSRWTLQATTMTGKIGTIEIQPDQMQTVNAILIVIMVPIVDAVVYPLIAKCGFNFTSLKKMTVGMFLASMAFVVAAIVQVEIDKTLPVFPSGNQVQIKVLNIGNNDMAVYFPGKNVTVAQMSQTDTFMTFDVDQLTSINVSSPGSPGVTTVAHEFEPGHRHTLLVWGPNLYRVVKDGLNQKPEKGENGIRFVSTLNEMITIKMSGKVYENVTSHSASNYQFFPSGQKDYTINTTEIAPNCSSDFKSSNLDFGSAYTYVIRSRASDGCLEVKEFEDIPPNTVNMALQIPQYFLLTCGEVVFSVTGLEFSYSQAPSNMKSVLQAGWLLTVAIGNIIVLIVAEAGHFDKQWAEYVLFASLLLVVCIIFAIMARFYTYINPAEIEAQFDEDEKKKGVGKENPYSSLEPVSQTNM
B3: the results for the Km in series [14] and in series [15] were 160 µM and 240 µM, respectively.
